Test results from publication PMC4792293 (RSC advances, 2015).
Read-outs that look alike come from different tables or passages of the source.

How the values were obtained:
[1] = biological target: T1, α-Glucosidase (EC 3.2.1.20) from Saccharomyces cerevisiae (Saccharomyces cerevisiae, UniProt P53341); assay: α-glucosidase inhibitory assay; format: biochemical
[2] = biological target: T2, α-glucosidase (Saccharomyces cerevisiae, UniProt P53341); assay: Circular dichroism; format: binding; settings: α-glucosidase 2 μM; for β-Turns %: control 14.3; for β-Fold %: control 21.9; for Unordered %: control 26.9; for α-Helix %: control 36.3
T2 sequence (P53341 whole entry): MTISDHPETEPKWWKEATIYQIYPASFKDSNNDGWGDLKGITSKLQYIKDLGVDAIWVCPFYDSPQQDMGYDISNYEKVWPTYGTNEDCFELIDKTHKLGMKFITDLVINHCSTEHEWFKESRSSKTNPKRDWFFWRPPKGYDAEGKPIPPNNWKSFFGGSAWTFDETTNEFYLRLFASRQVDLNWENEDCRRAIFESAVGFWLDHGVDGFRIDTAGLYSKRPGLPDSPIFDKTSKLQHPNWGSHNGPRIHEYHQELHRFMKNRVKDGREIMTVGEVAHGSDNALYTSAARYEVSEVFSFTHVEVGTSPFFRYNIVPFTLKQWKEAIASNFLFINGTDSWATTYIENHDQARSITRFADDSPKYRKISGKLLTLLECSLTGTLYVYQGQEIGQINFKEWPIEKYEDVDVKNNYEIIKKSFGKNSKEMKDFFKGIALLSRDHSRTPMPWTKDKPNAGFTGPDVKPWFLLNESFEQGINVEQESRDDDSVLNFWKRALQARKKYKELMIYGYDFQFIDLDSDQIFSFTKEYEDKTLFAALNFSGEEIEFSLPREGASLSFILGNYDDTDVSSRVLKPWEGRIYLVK
Procedure, shortened: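 Far-UV CD spectra (190–240 nm) at 25 °C. Yeast α-glucosidase at 2 μM was co-incubated with test compound at 0–80 μM for 20 min at 37 °C in 0.1 M sodium phosphate, pH 6.8, in a 1.0 mm path-length cell. Spectra were blank-subtracted against buffer, noise-reduced and smoothed. Secondary-structure fractions were estimated with the DichroWeb server.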

[3] = biological target: T1, α-Glucosidase (EC 3.2.1.20) from Saccharomyces cerevisiae; assay: Kinetics of α-glucosidase inhibition; format: biochemical; settings: Lineweaver-Burk plots, ligand 2 – 250 μM
Procedure, shortened: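 Two inhibitor concentrations within 2–250 μM were tested against p-nitrophenyl-α-D-glucopyranoside at 1–1000 μM in 50 mM phosphate, pH 6.8. Enzyme and inhibitor were pre-incubated for 30 min, at room temperature per the methods but at 37 °C per the figure legend. Substrate was then added, reacted 60 s at room temperature and read at 405 nm. Inhibition type was assigned from double-reciprocal plots.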

[4] = biological target: T2, α-glucosidase; assay: Isothermal titration calorimetry; format: binding; settings: for binding constants (Ka) / ΔG / Ka / ΔH / ΔS / N [GCGs/α-glucosidase] (ligand:enzyme ratio): ITC; for ITC titration peaks: ligand concentrations 1 – 4 mM
Procedure, shortened: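 Test compound (1–4 mM) was titrated into α-glucosidase (0.026–0.031 mM) in the cell, both in 100 mM phosphate, pH 7.0, and degassed 20 min under vacuum. Titration used 17 injections at 240 s intervals, 25 °C, with stirring at 310 rpm. Blanks were buffer into buffer and compound into buffer. Data were fit by nonlinear regression to a single-site binding model.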

[5] = tested on: α-glucosidase; settings: cited from earlier work
[6] = yeast α-glucosidase, pNPG, pH 6.9, 25 °C, mean ± S.D. from three independent experiments

T1 sequence (P53341 whole entry): as above

Compound: maplexin F
- IC50 [1, 6]: 13.7 ± 0.87 µM
- β-Turns % ([2]; ligand 20 μM): 15.6%
- β-Fold % ([2]; ligand 20 μM): 24.7%
- Unordered % ([2]; ligand 20 μM): 28.4%
- α-Helix % ([2]; ligand 20 μM): 30.7%
- β-Turns % ([2]; ligand 40 μM): 16.6%
- β-Fold % ([2]; ligand 40 μM): 22.7%
- Unordered % ([2]; ligand 40 μM): 28.9%
- α-Helix % ([2]; ligand 40 μM): 31.2%
- Type of inhibition [3]: noncompetitive
- binding constants (Ka) [4]: 28500 mol⁻¹
- ΔG [4]: -6.09 kcal/mol
- Ka ([4]; 25 °C, phosphate buffer pH 7.0): 2.85 10^4 mol^−1
- ΔG ([4]; 25 °C, phosphate buffer pH 7.0): -1.46 kcal/mol
- ΔH ([4]; 25 °C, phosphate buffer pH 7.0): -2.452 kcal/mol
- ΔS ([4]; 25 °C, phosphate buffer pH 7.0): 14.06 J mol^−1 K^−1
- N [GCGs/α-glucosidase] (ligand:enzyme ratio) ([4]; 25 °C, phosphate buffer pH 7.0, listed as MF): 1.01

Compound: O=C(OC[C@H]1OC[C@H](OC(=O)c2cc(O)c(O)c(O)c2)[C@@H](OC(=O)c2cc(O)c(O)c(O)c2)[C@@H]1OC(=O)c1cc(O)c(O)c(O)c1)c1cc(O)c(O)c(O)c1 [maplexin J]
- IC50 [1, 6]: 4.27 ± 0.13 µM
- potency relative to maplexins E and F ([1]; α-glucosidase inhibition): three times more potent than maplexins E and F
- β-Turns % ([2]; ligand 20 μM): 20.4%
- β-Fold % ([2]; ligand 20 μM): 21.1%
- Unordered % ([2]; ligand 20 μM): 26.4%
- α-Helix % ([2]; ligand 20 μM): 31.8%
- β-Turns % ([2]; ligand 40 μM): 19.1%
- β-Fold % ([2]; ligand 40 μM): 24.4%
- Unordered % ([2]; ligand 40 μM): 25.3%
- α-Helix % ([2]; ligand 40 μM): 30.7%
- Type of inhibition [3]: noncompetitive
- binding constants (Ka) [4]: 42200 mol⁻¹
- ΔG [4]: -6.31 kcal/mol
- Ka ([4]; 25 °C, phosphate buffer pH 7.0): 4.22 10^4 mol^−1
- ΔG ([4]; 25 °C, phosphate buffer pH 7.0): -1.51 kcal/mol
- ΔH ([4]; 25 °C, phosphate buffer pH 7.0): -6.016 kcal/mol
- ΔS ([4]; 25 °C, phosphate buffer pH 7.0): 63.31 J mol^−1 K^−1
- N [GCGs/α-glucosidase] (ligand:enzyme ratio) ([4]; 25 °C, phosphate buffer pH 7.0, listed as MJ): 1.01

Compound: O=C(OC[C@H]1OC[C@H](O)[C@@H](O)[C@@H]1O)c1cc(O)c(O)c(O)c1 [ginnalin B]
- IC50 [1]: > 1000 µM
- ITC titration peaks [4]: too weak to yield thermodynamic parameters

Compound: O=C(O[C@H]1CO[C@H](CO)[C@@H](O)[C@@H]1O)c1cc(O)c(O)c(O)c1 [ginnalin C]
- IC50 [1]: > 1000 µM
- ITC titration peaks [4]: too weak to yield thermodynamic parameters

Compound: O=C(OC[C@H]1O[C@@H](OC(=O)c2cc(O)c(O)c(O)c2)[C@H](OC(=O)c2cc(O)c(O)c(O)c2)[C@@H](OC(=O)c2cc(O)c(O)c(O)c2)[C@@H]1OC(=O)c1cc(O)c(O)c(O)c1)c1cc(O)c(O)c(O)c1 [PGG, pentagalloyl glucose]
- Type of inhibition [5]: noncompetitive α-glucosidase inhibitor

Compound: C[C@H]1O[C@H](O[C@H]2[C@H](O)[C@@H](O)[C@@H](O[C@H]3[C@H](O)[C@@H](O)C(O)O[C@@H]3CO)O[C@@H]2CO)[C@H](O)[C@@H](O)[C@@H]1N[C@H]1C=C(CO)[C@@H](O)[C@H](O)[C@H]1O (stereo partly shown) [acarbose]
- Type of inhibition ([5]; positive control): competitive inhibitor

Compound: O=C(OC[C@H]1OC[C@H](OC(=O)c2cc(O)c(O)c(O)c2)[C@@H](O)[C@@H]1O)c1cc(O)c(O)c(O)c1 [ginnalin A]
- IC50 [1]: 216 ± 3.19 µM
- β-Turns % ([2]; ligand 40 μM): 11.5%
- β-Fold % ([2]; ligand 40 μM): 22.7%
- Unordered % ([2]; ligand 40 μM): 27.8%
- α-Helix % ([2]; ligand 40 μM): 37.8%
- β-Turns % ([2]; ligand 80 μM): 15.8%
- β-Fold % ([2]; ligand 80 μM): 22.5%
- Unordered % ([2]; ligand 80 μM): 27.7%
- α-Helix % ([2]; ligand 80 μM): 33.5%
- Type of inhibition [3]: noncompetitive
- ITC titration peaks [4]: too weak to yield thermodynamic parameters
